CXCR6 inh: CXCR6 (human) receptor inhibition; CHO-K1 PathHunter CXCR6 beta-arrestin, luminescence; 0.36% of 360,000 active; AID 602244; O00574; inhibition, % at 20 µM; in the data active = inhibition above about 34%, passing the limit was not always enough;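 note: antagonist mode with CXCL16 agonist at 10 nM final; 0% = 10 nM CXCL16 with DMSO and 100% = unstimulated wells without agonist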
CCR6 antag: blocks CCL20-driven beta-arrestin recruitment at human CCR6 | P51684 | inhibition, % at 20 µM | AID 493098 | CHO-K1 CCR6 PathHunter beta-arrestin, luminescence, CCL20-stimulated | 0.49% of 340,000 active;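 active = compounds whose inhibition of the agonist-driven luminescence signal at 20 µM reaches about 50%, limit read from the data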;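 note: cells stimulated with CCL20 at 14 nM final; plate controls were DMSO with CCL20 for no effect and DMSO without agonist for full effect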
APJ antagonist: antagonists of human APJ apelin receptor | P35414 | CHO-K1 APJ beta-arrestin complementation, luminescence | inhibition, % at 20 µM | 0.32% of 330,000 active | AID 2521;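 active = inhibition above about 40% at 20 µM, limit read from the data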;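 note: cells challenged with 10 nM apelin-13 agonist together with compound; plate controls were apelin-13 plus DMSO wells for no effect and DMSO wells lacking apelin-13 for full effect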
APJ ag: activates the human apelin receptor APJ. CHO-K1 APJ PathHunter beta-arrestin, luminescence; 0% DMSO wells, 100% apelin. activation, % at 20 µM. 0.11% of 330,000 active;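 active = activation more than six SD over the plate average, tested at 20 µM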;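 note: 0% = DMSO alone and 100% = apelin-13 at 10 nM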
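Material: CHO-K1 APJ beta-arrestin complementation cell line; Input: cell density 1000 per well; Incubation: compound stimulation 90 min at 25 °C, detection 60 min; Signal: luminescence from split beta-galactosidase complementation, Galacton Star/Emerald II substrate; Controls: DMSO-only wells as negative, 10 nM Apelin-13 as positive control.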
PKA-R2B activ: activators of human PKA-R2B complex. PKA-R2B holoenzyme dissociation, Cy5-IP20 fluorescence polarization; R2B truncated from residue 108, S112A mutant; 0% DMSO only, 100% 113 µM cGMP. AID 504700. 0.079% of 340,000 active. activation, % at 11.4 µM;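 active = activation above a cutoff set at the mean over all compounds plus 3 SD, cut at about 18% in these data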;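 note: higher means more holoenzyme dissociation and a rise in polarization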
Target sequence (P31323 whole entry, looked up, other chains not shown, the tested form may be a part): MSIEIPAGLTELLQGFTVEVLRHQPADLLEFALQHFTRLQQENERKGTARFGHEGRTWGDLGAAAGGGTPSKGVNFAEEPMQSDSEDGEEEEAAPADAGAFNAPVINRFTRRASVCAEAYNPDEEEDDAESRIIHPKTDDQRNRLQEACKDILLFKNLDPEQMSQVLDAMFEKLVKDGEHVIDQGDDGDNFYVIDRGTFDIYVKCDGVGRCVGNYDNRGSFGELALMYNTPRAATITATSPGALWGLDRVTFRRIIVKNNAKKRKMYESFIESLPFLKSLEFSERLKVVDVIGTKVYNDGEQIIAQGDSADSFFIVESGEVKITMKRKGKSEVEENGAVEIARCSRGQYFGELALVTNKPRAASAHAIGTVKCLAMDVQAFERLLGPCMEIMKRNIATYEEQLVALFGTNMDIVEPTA
PKA-R1A act: activators of PKA-R1A complex | 0.083% of 340,000 active | activation, % at 11.4 µM | P00514+P68181 | PKA-R1A dissociation, Cy5-IP20 fluorescence polarization; scaled: DMSO 0%, 113 µM cGMP 100%;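 active = percent activation above the mean of all tested compounds plus 3 SD, cut at about 19% in these data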;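 note: higher means more PKAc released from R1A so a rise in polarization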
Numbers without * were called inactive; x = not tested or not shown. Compounds with a hit are over-represented: about 0.88% of the library has one in this group of screens.

SMILES	CXCR6 inh	CCR6 antag	APJ antagonist	APJ ag	PKA-R2B activ	PKA-R1A act
Cc1cc(N2C(=O)C=CC2=O)c([N+](=O)[O-])cc1C	85.1*	x	17.0	-2.5	-5.6	2.9
Cc1ccccc1C1=C/C(=C(\SS/C(C(=O)c2ccc(OCC(=O)O)c(Cl)c2Cl)=C2\C=C(c3ccccc3C)SS2)C(=O)c2ccc(OCC(=O)O)c(Cl)c2Cl)SS1	29.2	61.8*	x	x	7.6	0.1
CC(=O)Nc1ccc(NC(=O)CNC(=O)COc2ccccc2)cc1	6.9	12.9	5.3	-2.6	-3.5	7.0
O=S(=O)(Nc1ccc(N=Nc2ccc(O)c3ccccc23)cc1)c1ccccc1	34.5	60.5*	37.9	-10.4	2.8	-5.9
Cc1cc(NS(=O)(=O)c2ccc(NC(=S)NC(=O)c3ccc(Cl)cc3Cl)cc2)no1	9.3	51.7*	30.4	-0.1	-2.6	-3.9
Cc1cc(C(=O)c2ccc(C(C)(C)C)cc2)c(NC(=O)CCl)s1	-3.5	20.8	5.7	-1.9	-2.9	-8.6
CC(=NNc1ccc2ccccc2n1)c1ccccc1O	56.4*	x	x	x	-3.3	9.2
COc1ccc(/C=N\NC(=O)c2cc(O)c(O)c(O)c2)cc1COc1ccc(C(=O)OCC(C)C)cc1	8.9	54.7*	11.6	4.5	-4.5	0.1
N#C/C(=C/c1ccc(-c2ccccc2)o1)c1nc(-c2cccs2)cs1	11.9	16.6	x	x	-16.1	-19.4
c1ccc(Nc2cc(Nc3ccccc3)[nH]n2)cc1	-10.0	-16.8	-5.2	0.1	3.0	-5.5
O=P(CCCCCCCCCP(=O)(c1ccccc1)c1ccccc1)(c1ccccc1)c1ccccc1	29.2	9.1	-5.5	12.3	-3.6	-5.2
CCOC(=O)C1=C(C)N=c2sc(=Cc3cc(Cl)c(OCC(=O)O)c(Cl)c3)c(=O)n2C1c1cccc(OC)c1 (stereo not given)	-0.6	x	x	x	x	x
Fc1ccc(Nc2nnc(-c3ccncc3)s2)cc1Cl	-1.0	x	x	x	x	x
O=C(NCc1cccnc1)/C(=C/c1ccc(-c2cccc(Cl)c2)o1)S(=O)(=O)c1ccccc1	9.5	-0.4	17.0	2.6	7.8	2.1
C/C(=C\C(=O)c1ccc(Br)cc1)NNC(=O)c1ccccc1	29.4	64.8*	35.1	-7.9	-3.8	-9.1
CCOC(=O)c1c(NC(=O)c2cccc([N+](=O)[O-])c2C(=O)O)sc2c1CCCC2	-1.2	10.9	11.4	0.0	3.2	-4.1
CCOc1ccc(C2=Nn3c(nnc3-c3ccccc3OC)SC2)cc1	21.9	25.9	x	x	3.2	-5.6
CCOC(=O)c1c(N)sc(N)c1C(=O)OCC	16.8	23.3	60.6*	-11.5	2.7	-7.5
COC(CNC(=O)c1cccnc1)OC	3.4	18.0	-5.8	-1.3	1.3	9.8
CN(C)C(=S)N=Nc1[nH]c2ccccc2c1O	x	63.0*	11.8	-2.8	x	x
Cc1ccnc(NC(=S)N2CCN(c3cccc(C(F)(F)F)c3)CC2)c1	38.7	50.6*	27.6	-4.9	3.4	0.0
Cc1ccc2ccc(C(Nc3cccc(C(F)(F)F)c3)c3cccnc3)c(O)c2n1 (stereo not given)	40.3*	52.6*	20.9	-5.8	0.1	-12.5
CCOc1ccccc1N1C(=O)CC(Sc2n[nH]c(-c3ccccc3)n2)C1=O (stereo not given)	-8.0	70.2*	3.9	-1.9	1.2	-3.8
CN1CCN(S(=O)(=O)c2cc([N+](=O)[O-])ccc2N/N=C/c2ccc(Cl)cc2)CC1	3.0	-2.9	7.6	4.3	-0.1	-1.8
CC(NC(=O)/C(C#N)=C/c1ccc([N+](=O)[O-])o1)c1ccccc1 (stereo not given)	50.0*	x	29.8	5.2	-4.3	4.5
SMILES	CXCR6 inh	CCR6 antag	APJ antagonist	APJ ag	PKA-R2B activ	PKA-R1A act
Cn1cc(CN2CCC(N3CCNC(=O)CC3)CC2)c(-c2ccccc2F)n1	6.4	10.3	6.7	-0.5	6.0	-13.6
C/C(=N/Nc1ccc(C(=O)c2c(C)cc3ccccn23)cc1[N+](=O)[O-])c1ccc(O)cc1	36.9*	47.2	x	x	-6.3	-8.0
COc1cccc(C(C[N+](=O)[O-])c2c(C)[nH]n(-c3ccccc3)c2=O)c1 (stereo not given)	8.3	11.9	-12.2	4.2	-3.7	-1.4
COc1ccccc1CNC(=O)COC(=O)c1cc(-c2ccco2)nc2ccccc12	17.2	50.3*	16.1	-4.9	-4.5	13.1
Cc1cc(NS(=O)(=O)c2ccc(NC(=O)c3ccc(Cl)cc3Cl)cc2)no1	-3.7	1.9	-0.5	3.8	-3.0	-12.1
CN(C)c1ccc(/C=C/C=C2/SC(=S)N(c3ccccc3)C2=O)cc1	52.5*	44.9	38.9	-6.1	1.6	-9.2
COc1cc(N=Nc2cccc(S(N)(=O)=O)c2)c2ccccc2c1N	31.1	66.7*	x	x	-11.3	-13.8
O=C(N1CCOCC1)N1[C@H](COCc2ccccc2)C=CS1(=O)=O	-2.2	x	x	x	x	x
COc1ccccc1NC(=O)COc1ccc(/C=N/NC(=O)CSCc2ccc(Cl)cc2)cc1	5.9	2.1	64.2*	-3.8	-13.5	4.2
COc1ccc(N=C2C(=O)Nc3ccccc32)cc1	7.6	33.5	33.1	-10.6	1.3	2.5
COC(CNC(=O)c1ccc2c3c(onc13)-c1ccccc1C2=O)OC	56.4*	x	-5.9	7.9	-2.9	-5.2
c1cnc2ccc(-n3ccnc3)cc2c1	-9.3	x	x	x	x	x
O=C(COC(=O)c1c[nH]c(=O)[nH]c1=O)Nc1ccccc1Br	-5.2	-2.2	13.1	-2.0	0.1	-1.0
CC(C)(C)C1=CC(=Nc2ccccc2N)C=C(C(C)(C)C)C1=O	29.3	67.4*	-21.1	0.0	-12.1	-13.2
COc1cc(/C=C2\SC(=O)N(Cc3ccc(F)cc3)C2=O)cc([N+](=O)[O-])c1O	30.4	50.2*	26.7	-8.7	2.5	-1.3
O=S(=O)(O)c1cc(O)c(N=Nc2ccc(O)cc2O)c2ccccc12	39.3*	61.6*	x	x	2.9	8.0
O=S(=O)(Nc1ccc(-c2cn3c(n2)SCC3)cc1)c1ccccc1F	-2.4	15.5	1.2	-4.1	7.9	-4.7
CSCCC(NC(=O)c1cccc(C)c1)C(=O)Nc1sccc1C(N)=O (stereo not given)	5.0	8.9	-36.4	-0.9	11.0	1.0
CC1C(=O)N(Cc2cn(CCC3OCCO3)nn2)CCS(=O)(=O)N1Cc1ccc(-c2ccncc2)cc1 (stereo not given)	5.0	x	x	x	-6.5	1.6
